Calls of active or inactive are those of the source. The rule behind the calls is not given here.
Assays:
NCI-H460 = assay: Upregulation of HSF1 protein level in human NCI-H460 cells at 10 to 30 uM after 12 hrs by Western blot analysis; type: functional, cell-based
Outline: (§1)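 NCI-H460 cells treated 12 h at 10 or 30 μM; HSF1, HSP27 and HSP70 detected by Western blot.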

[1] = target: T1, Heat shock factor protein 1 (Homo sapiens) (UniProt Q00613); assay: Activation of HSF1 in human NCI-H460 cells assessed as upregulation of HSP25 protein levels at 10 to 30 uM after 12 hrs by Western blot analysis; type: cell-based; outline: as §1
T1 sequence (whole entry): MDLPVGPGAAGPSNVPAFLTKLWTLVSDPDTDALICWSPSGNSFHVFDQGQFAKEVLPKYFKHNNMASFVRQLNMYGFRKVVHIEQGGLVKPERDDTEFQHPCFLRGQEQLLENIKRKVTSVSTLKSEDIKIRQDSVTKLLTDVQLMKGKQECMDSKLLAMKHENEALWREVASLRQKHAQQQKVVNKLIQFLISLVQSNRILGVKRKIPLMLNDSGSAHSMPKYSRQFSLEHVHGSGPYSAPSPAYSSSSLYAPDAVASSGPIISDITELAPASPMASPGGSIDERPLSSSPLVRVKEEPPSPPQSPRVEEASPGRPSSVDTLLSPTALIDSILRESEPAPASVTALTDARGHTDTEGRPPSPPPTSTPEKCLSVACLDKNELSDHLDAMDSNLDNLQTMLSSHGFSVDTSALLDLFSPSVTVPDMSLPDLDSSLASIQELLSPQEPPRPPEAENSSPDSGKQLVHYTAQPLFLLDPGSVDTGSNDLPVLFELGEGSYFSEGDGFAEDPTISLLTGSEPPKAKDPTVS

[2] = target: T1, Heat shock factor protein 1 (Homo sapiens); assay: Activation of HSF1 in human NCI-H460 cells expressing pGL4-hsp70 construct assessed as upregulation of hsp70 promoter activity at 10 to 30 uM after 12 hrs by luciferase reporter gene assay; type: cell-based
Outline: (§2)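 NCI-H460 cells stably carrying hsp25 or hsp70 promoter–luciferase reporters, seeded, treated after 24 h at 10 or 30 μM and harvested 12 h later. Lysate luciferase normalized to β-galactosidase; mean of three independent experiments, fold-change vs negative control.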

[3] = target: T1, Heat shock factor protein 1 (Homo sapiens); assay: Activation of HSF1 in human NCI-H460 cells expressing pGL4-hsp25 construct assessed as upregulation of hsp25 promoter activity at 10 to 30 uM after 12 hrs by luciferase reporter gene assay; type: cell-based; outline: as §2
[4] = target: T1, Heat shock factor protein 1 (Homo sapiens); assay: Activation of HSF1 in human NCI-H460 cells assessed as upregulation of HSP70 protein levels at 10 to 30 uM after 12 hrs by Western blot analysis; type: cell-based; outline: as §1
[5] = target: T1, Heat shock factor protein 1 (Homo sapiens); assay: Activation of HSF1 in human NCI-H460 cells assessed as upregulation of HSP25 protein levels at 1 uM after 12 hrs by Western blot analysis; type: cell-based
Outline: (§3)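 Cells were grown to 30% confluence and treated for 12 h. Equal protein amounts were lysed and cleared at 13 000 rpm for 30 min at 4 °C, then boiled in sample buffer for 5 min. Proteins were resolved by 8% or 12% SDS-PAGE and transferred to nitrocellulose. Membranes were blocked in 5% milk/PBST, given primary antibody for 18 h at 4 °C and an HRP secondary, and developed by ECL.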

[6] = target: T1, Heat shock factor protein 1 (Homo sapiens); assay: Activation of HSF1 in human NCI-H460 cells assessed as upregulation of HSP70 protein levels at 1 uM after 12 hrs by Western blot analysis; type: cell-based; outline: as §3
L132 = assay: Cytotoxicity against human L-132 cells assessed as reduction in cell viability up to 20 uM after 24 hrs by MTT assay; type: cell-based; conditions: l132, 24 h
Outline: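 L132 cells treated 24 h at indicated doses up to 20 μM. MTT (5 mg/mL in PBS) 4 h at 37 °C, formazan dissolved in DMSO, absorbance at 540 nm converted to cell number via calibration curve. Celastrol positive control.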

| SMILES | Activity (NCI-H460) | Activity [1] | Activity [2] | Activity [3] | Activity [4] | Activity [5] | Activity [6] | Activity (L132) |
| --- | --- | --- | --- | --- | --- | --- | --- | --- |
| COc1cc(CCC=O)ccc1O | inactive | inactive | inactive | inactive | inactive | – | – | – |
| COc1cc(CCCO)ccc1O | inactive | inactive | inactive | inactive | inactive | – | – | – |
| CC1=C(O)C(=O)C=C2C1=CC=C1[C@@]2(C)CC[C@@]2(C)[C@@H]3C[C@](C)(C(=O)O)CC[C@]3(C)CC[C@]12C [CELASTROL] | – | – | – | – | – | Active | Active | Toxic |

Source: ChEMBL document CHEMBL4190282, “The Conjugated Double Bond of Coniferyl Aldehyde Is Essential for Heat Shock Factor 1 Mediated Cytotoprotection” (J Nat Prod, 2017)
